Holding throughout (assay type): functional
Experiment [1] deals with Schistosoma mansoni. The experiment is described as follows: Incorporation of 6M*10e6 [3H]uridine in hycanthone(HC) resistant Schistosoma mansoni. In outline:
(§1)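 Adult HC-resistant S. mansoni were treated in vitro, and [3H]uridine incorporation by the worms was measured. Values are % of control. Concentrations are given in M × 10^6.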

Experiment [2] deals with Mus musculus. The experiment is described as follows: In vivo antitumor activity against p-388 lymphocytic leukemia in mice at 10 mg/kg. In a few lines: (§2)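 Murine P388 lymphocytic leukemia model tested by the National Cancer Institute. Compound given once daily for 9 days; activity expressed as T/C.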
In experiment [3] the test system is Schistosoma mansoni. The experiment is described as follows: Incorporation of 1.2 M *10e6 [3H]uridine in hycanthone(HC) sensitive Schistosoma mansoni.
For experiment [4], the system named is Mus musculus. The experiment is described as follows: In vivo antitumor activity against p-388 lymphocytic leukemia in mice at 5 mg/kg. In outline:
as §2

For experiment [5], the system named is Schistosoma mansoni. The experiment is described as follows: Incorporation of 6M*10e6 [3H]uridine in hycanthone(HC) sensitive Schistosoma mansoni.
The subject of experiment [6] is Mus musculus. Put plainly: In vivo antitumor activity against p-388 lymphocytic leukemia in mice at 2.5 mg/kg. In outline: as §2
Experiment [7] relates to Schistosoma mansoni. The experiment is described as follows: Day 50% survival of worms in culture of HC resistant Schistosoma mansoni. In a few lines:
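Adult HC-resistant S. mansoni were exposed in vitro and kept in culture. The value is the day by which 50% of worms were dead. Cultures were ended at different times in different experiments. Concentrations are given in M × 10^6.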

The test system of experiment [8] is Mus musculus. Put plainly: In vivo antitumor activity against p-388 lymphocytic leukemia in mice at 20 mg/kg. In outline: as §2
For experiment [9], the system named is Schistosoma mansoni. The experiment is described as follows: Day 50% survival of worms in culture of HC sensitive Schistosoma mansoni.
The subject of experiment [10] is Schistosoma mansoni. The experiment is described as follows: Incorporation of 1.2 M *10e6 [3H]uridine in hycanthone(HC) resistant Schistosoma mansoni. In a few lines:
as §1

The test system of experiment [11] is Mus musculus. The experiment is described as follows: In vivo antitumor activity against p-388 lymphocytic leukemia in mice at 6.25 mg/kg. In outline:
as §2

Experiment [12] deals with Schistosoma mansoni. Put plainly: Incorporation of 5.5M*10e6 [3H]uridine in hycanthone(HC) sensitive Schistosoma mansoni.
Experiment [13] deals with Schistosoma mansoni. The experiment is described as follows: Incorporation of 1.1 M *10e6 [3H]uridine in hycanthone(HC) sensitive Schistosoma mansoni.
The test system of experiment [14] is Mus musculus. Put plainly: In vivo antitumor activity against p-388 lymphocytic leukemia in mice at 25 mg/kg. In a few lines:
as §2

The subject of experiment [15] is Mus musculus. Put plainly: In vivo antitumor activity against p-388 lymphocytic leukemia in mice at 3.12 mg/kg. In outline:
as §2

In experiment [16] the test system is Mus musculus. Put plainly: In vivo antitumor activity against p-388 lymphocytic leukemia in mice at 12.5 mg/kg. In a few lines:
as §2

The subject of experiment [17] is Schistosoma mansoni. The experiment is described as follows: Incorporation of 1.1 M *10e6 [3H]uridine in hycanthone(HC) resistant Schistosoma mansoni. In a few lines:
as §1

The subject of experiment [18] is Schistosoma mansoni. Put plainly: Incorporation of 5.5 M*10e6 [3H]uridine in hycanthone(HC) resistant Schistosoma mansoni. In a few lines: as §1

Where “and” joins values, the source holds several entries; their conditions need not be identical. Equal entries are not always repeated.

Usually T/C stands for the ratio of treated to control. Take `CCN(CC)CCNc1ccc(COC(=O)OC)c2sc3ccccc3c(=O)c12`: the Control is on record as 28% with Schistosoma mansoni [1], 32% in the experiment with Schistosoma mansoni [3], 6% in the experiment with Schistosoma mansoni [5] and 80% with Schistosoma mansoni [10]. The T/C with Mus musculus [2] is reported as 124%; in the experiment on Mus musculus [4], 124%; with Mus musculus [6], 118%; in the experiment with Mus musculus [8], 122%. Also, the Effect in the experiment with Schistosoma mansoni [7] is 13 days and 6 days; in the experiment with Schistosoma mansoni [9], 7 days and 6 days.
On to `CCCCNC(=O)OCc1ccc(NCCN(CC)CC)c2c(=O)c3ccccc3sc12`, for which the T/C was 135% in the experiment with Mus musculus [11], 129% in the experiment with Mus musculus [14], 119% with Mus musculus [15] and 104% with Mus musculus [16]. The Control in the experiment with Schistosoma mansoni [12] is 31%; in the experiment on Schistosoma mansoni [13], 34%; in the experiment with Schistosoma mansoni [17], 100%; in the experiment with Schistosoma mansoni [18], 100%. The same compound gave an Effect in the experiment with Schistosoma mansoni [9] of more than 12 days.
